Measurements published in ChEMBL document CHEMBL4270554, “Discovery of the cancer cell selective dual acting anti-cancer agent (Z)-2-(1H-indol-3-yl)-3-(isoquinolin-5-yl)acrylonitrile (A131)” (Eur J Med Chem, 2018).
Activity calls are given as the source filed them. The calls are words filed in the database; no cut-off is given here.

Tests used:
hTERT-BJ [1] = assay: Inhibition of mitotic progression in human hTERT-BJ cells transformed with hTert, small t, shRNAs against p53 and pRb and H-RasV12-ER assessed as increase in phosphorylated histone H3 (Ser10) level at 5 uM after 24 hrs by immunoblot analysis relative to control; type: functional
Method in brief: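 Fully transformed BJ fibroblasts (hTert, small t, shRNAs to p53 and pRb, H-RasV12-ER) treated 24 h at 5 μM. Immunoblot protocol as for HeLa. pH3 (Ser10) band intensity expressed as fold of DMSO control; under 2-fold counted as insignificant.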

hTERT-BJ [2] = assay: Induction of autophagy in human hTERT-BJ cells transformed with hTert, small t, shRNAs against p53 and pRb and H-RasV12-ER assessed as increase in LC3-2 to LC3-1 ratio at 5 uM after 24 hrs by immunoblot analysis relative to control; type: functional
Method in brief: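 Fully transformed BJ fibroblasts (hTert, small t, shRNAs to p53 and pRb, H-RasV12-ER) grown at 37 °C, 5% CO2 in 10% FBS medium; treated 24 h at 5 μM. Triton lysis, 14% SDS-PAGE, LC3 immunoblot; LC3-II/LC3-I band ratio relative to DMSO-treated control, under 2-fold induction deemed insignificant.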

BJ = assay: Cell cycle arrest in human BJ cells assessed as accumulation at sub-G1 phase at 5 uM after 48 hrs; type: cell-based
Method in brief: (§1)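 Isogenic normal and fully transformed BJ fibroblasts (hTert, small t, shRNAs to p53 and pRb, H-RasV12-ER) exposed to 5 μM for 48 h. Percentage of cells in sub-G1 phase determined as a cell death measure.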

hTERT-BJ [3] = assay: Cell cycle arrest in human hTERT-BJ cells transformed with hTert, small t, shRNAs against p53 and pRb and H-RasV12-ER assessed as accumulation at sub-G1 phase at 5 uM after 48 hrs; type: functional, cell-based; method in brief: as §1

Structure (SMILES) | fold change (FC) (hTERT-BJ [1]) | fold change (FC) (hTERT-BJ [2]) | Activity (BJ) | Activity (hTERT-BJ [3])
N#CC(Cc1cccc2cnccc12)c1c[nH]c2ccccc12 (stereo unspecified) | 1.2 | 0.3 | – | –
N#C/C(=C/c1cccc2cnccc12)c1nc2ccccc2[nH]1 | 1.1 | 1.2 | Non-Toxic | inactive
N#C/C(=C\c1ccnc2ccccc12)c1c[nH]c2ccccc12 | 1.4 | 0.4 | – | –
N#C/C(=C\c1cccc2cnccc12)c1c[nH]c2ccc([N+](=O)[O-])cc12 | 0.9 | 0.6 | – | –
N#C/C(=C\c1cccnc1)c1c[nH]c2ccccc12 | 1.2 | 1.1 | – | –
N#C/C(=C\c1cncc2ccccc12)c1c[nH]c2ccccc12 | 1.3 | 0.7 | Non-Toxic | inactive
N#C/C(=C\c1cccc2cnccc12)c1c[nH]c2ccc(OCCC3OCCO3)cc12 | 1 | 0.7 | – | –
N#C/C(=C\c1cccc2ncccc12)c1c[nH]c2ccccc12 | 10.5 | 0.7 | Toxic | Active
N#C/C(=C\c1cccc2cccnc12)c1c[nH]c2ccccc12 | 1.3 | 0.6 | – | –
N#C/C(=C\c1cccc2cnccc12)c1c[nH]c2cccc(Br)c12 | 1.1 | 0.5 | – | –
C(=C\c1c[nH]c2ccccc12)/c1cccc2cnccc12 | 1.3 | 5.4 | Non-Toxic | inactive
N#C/C(=C\c1cccc2cnccc12)c1c[nH]c2c(Br)cccc12 | 1.4 | 2.2 | – | –
N#C/C(=C\c1cccc2ccncc12)c1c[nH]c2ccccc12 | 1.5 | 0.7 | – | –
Cn1cc(/C(C#N)=C/c2cccc3cnccc23)c2ccccc21 | 1.1 | 1.6 | – | –
N#C/C(=C\c1cccc2cnccc12)c1c[nH]c2c(CN3CCCC3)cccc12 | 0.8 | 3.7 | – | –
N#C/C(=C\c1cccc2cnccc12)c1c[nH]c2ncccc12 | 1.8 | 1.4 | – | –
N#C/C(=C\c1cccc2cnccc12)c1c[nH]c2cc(Br)ccc12 | 1.6 | 0.7 | – | –
CC(=O)Nc1ccc2[nH]cc(/C(C#N)=C/c3cccc4cnccc34)c2c1 | 1.2 | 0.5 | – | –
N#C/C(=C\c1cccc2cnccc12)c1c[nH]c2ccc(Cl)cc12 | 1.4 | 2 | – | –
N#C/C(=C\c1cccc2cnccc12)c1c[nH]c2ccc(CN3CCCC3)cc12 | 1 | 3.3 | – | –
NC(=O)/C(=C\c1cccc2cnccc12)c1c[nH]c2ccccc12 | 1.3 | 0.6 | – | –
N#C/C(=C\c1cncc2cnccc12)c1c[nH]c2ccccc12 | 1.4 | 1 | – | –
N#C/C(=C\c1cccc2cnccc12)c1c[nH]c2cc(CN3CCCC3)ccc12 | 1.1 | 5.7 | – | –
O=C(Nc1cccc2cnccc12)c1c[nH]c2ccccc12 | 1.4 | 0.4 | – | –
N#C/C(=C\c1cccc2cnccc12)c1n[nH]c2ccccc12 | 1.4 | 2 | – | –
N#C/C(=C\c1cccc2cnccc12)c1c[nH]c2ccc(F)cc12 | 0.9 | 0.5 | – | –
COc1cccc2c(/C(C#N)=C/c3cccc4cnccc34)c[nH]c12 | 3.9 | 2.7 | – | –
Cc1[nH]c2ccccc2c1/C(C#N)=C/c1cccc2cnccc12 | 1.1 | 0.7 | – | –
COc1ccc2c(/C(C#N)=C/c3cccc4cnccc34)c[nH]c2c1 | 4.3 | 2.6 | – | –
